Source: ChEMBL document CHEMBL1130405, “Cross-linking and sequence specific alkylation of DNA by aziridinyl quinones. 2. Structure requirements for sequence selectivity” (J Med Chem, 1997)

System: K562
Test: In vitro cytotoxicity tested against human chronic leukemia K562 cells
Assay type: functional, cell-based
Outline: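 Human K562 chronic myeloid leukaemia cells, kept in log-phase suspension in RPMI 1640 with 10% horse serum at 37 °C, 5% CO2. Seeded at 600 cells/well and given continuous drug exposure for 5 days. Growth was read by MTT absorbance at 540 and 640 nm. Inhibition of growth was plotted against concentration, in triplicate at each concentration.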

| Structure (SMILES) | IC50 [nM] |
| --- | --- |
| O=C1C=C(N2CC2)C(=O)C(N2CC2)=C1N1CC1 [TRIAZIQUONE] | 2.9 |
| O=C1C=C(N2CC2)C(=O)C(I)=C1N1CC1 | 12.6 |
| O=C1C(I)=C(N2CC2)C(=O)C(I)=C1N1CC1 | 50 |
| CC1=CC(=O)C(N2CC2)=CC1=O | 216 |
| Cc1ccc(C2=C(N3CC3)C(=O)C=C(N3CC3)C2=O)cc1 | 4.8 |
| O=C1C(Br)=C(N2CC2)C(=O)C(Br)=C1N1CC1 | 42 |
| O=C1C(c2ccccc2)=C(N2CC2)C(=O)C(c2ccccc2)=C1N1CC1 | 67 |
| CC1=C(C)C(=O)C(N2CC2)=CC1=O | 239 |
| O=C1C(N2CC2)=C(N2CC2)C(=O)C(N2CC2)=C1N1CC1 | 5.8 |
| O=C1C(F)=C(N2CC2)C(=O)C(F)=C1N1CC1 | 10 |
| CCOC(=O)NC1=C(N2CC2)C(=O)C(NC(=O)OCC)=C(N2CC2)C1=O [DIAZIQUONE] | 63 |
| CC1=C(N2CC2)C(=O)C(Cl)=C(N2CC2)C1=O | 76 |
| O=C1C(Cl)=C(N2CC2)C(=O)C(Cl)=C1N1CC1 | 46 |
| O=C1C=C(N2CC2)C(=O)C(Cl)=C1N1CC1 | 5.3 |
| O=C1C(F)=C(N2CC2)C(=O)C(N2CC2)=C1F | 39 |
| CC1=C(N2CC2)C(=O)C(C)=C(N2CC2)C1=O | 1.8 |
| O=C1C=C(N2CC2)C(=O)C(Br)=C1N1CC1 | 7.3 |
| O=C1C=C(N2CC2)C(=O)C=C1N1CC1 | 8.3 |
| O=C1C=C(N2CC2)C(=O)C(c2ccccc2)=C1N1CC1 | 3.1 |
| OCC/N=C1C(O)=C(N2CC2)/C(=N\CCO)C(O)=C/1N1CC1 | 158 |
| O=C1C=C(N2CC2)C(=O)C(c2ccc(Oc3ccccc3)cc2)=C1N1CC1 | 170 |
| CC1=CC(=O)C(N2CC2)=C(C)C1=O | 476 |
